Test results published in publication PMC7655718 (The Journal of antibiotics, 2020).
Converted amounts (≈) assume the structure as drawn. Like-named read-outs stand apart in the source and are kept apart here.

Columns and labels:
[1] = system: B. subtilis ATCC 6623 (Bs); assay: MIC, microdilution with resazurin; type: cell-based, Bacillus subtilis; details: for MIC: Bacillus subtilis, ATCC6623, read-out: MIC Bs
[2] = system: S. aureus ATCC 25923 (Sa23); assay: MIC, microdilution with resazurin; type: cell-based; details: Staphylococcus aureus, ATCC25923, read-out: MIC Sa23
In short: (§1)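 Compounds dissolved in DMSO at 2 mg/mL. Overnight blood-agar colonies were suspended in PBS to 0.5 McFarland, then diluted in Mueller Hinton broth to about 1x10^6 cfu/mL with resazurin (1:1000 of 0.1% w/v stock). Twofold DMSO dilutions were added 1:40, giving 50 to 0.4 μg/mL at 2.5% DMSO. Incubation was 35 °C for 16-20 h. Blue/non-turbid wells counted as inhibited, pink/turbid as grown.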

[3] = system: S. aureus ATCC 33591 (Sa91); assay: MIC, microdilution with resazurin; type: cell-based; details: Staphylococcus aureus, ATCC33591, read-out: MIC Sa91
In short: as §1

A. baumannii ATCC 19606 = assay: Time kill assay; type: cell-based, Acinetobacter baumannii; details: 4xMIC
In short: (§2)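 Growth curves by optical density set the log phase. Log-phase bacteria (about 2 h shaking in Mueller Hinton broth II) were diluted in warm broth to about 3x10^6 cfu/mL. They were exposed to compound at 4xMIC (other multiples where indicated), in triplicate, at 35 °C. Colistin (A. baumannii) or vancomycin (S. aureus) and DMSO were included. Samples at 0, 2, 4, 6, 8, 10, 12 and 24 h were counted by drop plate on blood agar (18-24 h, 35 °C). Log cfu/mL was plotted against time.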

[4] = system: S. aureus ATCC 700699 (Sa99); assay: MIC, microdilution with resazurin; type: cell-based; details: Staphylococcus aureus, ATCC700699, read-out: MIC Sa99
In short: as §1

[5] = system: S. epidermidis 700296 (Se); assay: MIC, microdilution with resazurin; type: cell-based; details: Staphylococcus epidermidis, read-out: MIC Se
In short: as §1

[6] = system: A. baumannii ATCC 19606 (type strain, Ab06); assay: MIC and MBC; type: cell-based, Acinetobacter baumannii; details: Acinetobacter baumannii
In short: as §1

[7] = system: S. aureus BAA-2312 (Sa12); assay: MIC, microdilution with resazurin; type: cell-based; details: Staphylococcus aureus, BAA2312, read-out: MIC Sa12
In short: as §1

[8] = system: S. aureus ATCC 33592 (Sa92); assay: MIC, microdilution with resazurin; type: cell-based; details: Staphylococcus aureus, ATCC33592, read-out: MIC Sa92
In short: as §1

[9] = system: A. baumannii ATCC 747 (Ab47); assay: MIC, microdilution with resazurin; type: cell-based, Acinetobacter baumannii; details: Acinetobacter baumannii, ATCC747, read-out: MIC Ab47
In short: as §1

[10] = system: tested A. baumannii strains; assay: MIC, text summary over A. baumannii strains; type: cell-based, Acinetobacter baumannii; details: Acinetobacter baumannii, read-out: MIC value as low as
In short: as §1

[11] = system: tested Gram-positive bacterial strains; assay: MIC, text summary over tested Gram-positive strains; type: cell-based; details: for MIC: read-out: MIC value as low as
[12] = system: human embryonic kidney cell line (HEK293); assay: Toxicity against HEK293 cell line; type: cell-based
[13] = system: S. aureus ATCC 25923 biofilm formation; assay: Biofilm inhibition assay; type: cell-based, Staphylococcus aureus
In short: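 Blood-agar culture was suspended in PBS (0.5 McFarland), then diluted 1:100 in yeast extract casamino acid broth (about 1x10^6 cfu/mL). Compound at 2xMIC, MIC and 0.5xMIC was added before biofilm formation, in triplicate, with broth-only and bacteria+DMSO controls. Incubation was 35 °C for 24 h. Wells were PBS-washed, dried, stained with 0.1% crystal violet, solubilised in 33% acetic acid and read at 620 nm. % inhibition = [1−(ODcompound−ODbroth)/(ODdmso−ODbroth)]×100, from mean and SD.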

[14] = system: S. aureus ATCC 33599 (MRSA); assay: MIC and MBC; type: cell-based, Staphylococcus aureus; details: Staphylococcus aureus, ATCC33599|MRSA
In short: as §1

[15] = system: S. aureus ATCC 25923 preformed biofilm; assay: Biofilm destruction assay; type: cell-based, Staphylococcus aureus; details: 2xMIC, MIC and 0.5xMIC tested, 24 hours
In short: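 Biofilm was first grown in 96-well plates for 24 h at 35 °C and washed with PBS to remove unadhered cells. Fresh yeast extract casamino acid broth was added with compound at 2xMIC, MIC or 0.5xMIC, or DMSO, in triplicate, plus broth-only wells. Incubation was 35 °C for 24 h. Crystal violet was stained, solubilised and read at 620 nm. % destruction = [1−(ODcompound−ODbroth)/(ODdmso−ODbroth)]×100, from triplicate means.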

[16] = system: S. aureus ATCC 33599 (MRSA); assay: Time kill assay; type: cell-based, Staphylococcus aureus; details: 4xMIC
In short: as §2

[17] = 2xMIC, MIC and 0.5xMIC concentrations, 24 hours

Compound | MIC [1] [µg/mL] | MIC [2] [µg/mL] | MIC [3] [µg/mL] | MIC [4] [µg/mL] | MIC [5] [µg/mL] | MIC ([6]; ATCC19606, read-out: MIC Ab06) [µg/mL] | MIC [7] [µg/mL] | MIC [8] [µg/mL] | MIC [9] [µg/mL] | MIC [11] [µg/mL] | further results
O=C(O)c1ccc(-n2cc(/C=N/Nc3ccc(Cl)cc3)c(-c3ccc4ccccc4c3)n2)cc1 [Compound 16] | 12.5 (≈ 26.8 µM) | 6.25 (≈ 13.4 µM) | 12.5 (≈ 26.8 µM) | 1.56 (≈ 3.34 µM) | 6.25 (≈ 13.4 µM) | 3.12 (≈ 6.69 µM) | 6.25 (≈ 13.4 µM) | 3.12 (≈ 6.69 µM) | 6.25 (≈ 13.4 µM) | – | time kill effect (A. baumannii ATCC 19606; 24 hours at 35 °C): bacteriostatic effect; increase in log10 cfu/mL of the bacterial population (A. baumannii ATCC 19606; through 24 hours): ≤ 2 fold; MBC ([6]; ATCC19606): 50 µg/mL (≈ 107 µM); MIC ([6]; ATCC19606): 3.12 µg/mL (≈ 6.69 µM)
O=C(O)c1ccc(-n2cc(/C=N/Nc3ccccc3F)c(-c3ccc4ccccc4c3)n2)cc1 [Compound 14] | 6.25 (≈ 13.9 µM) | 12.5 (≈ 27.7 µM) | 12.5 (≈ 27.7 µM) | 3.12 (≈ 6.94 µM) | 12.5 (≈ 27.7 µM) | 25 (≈ 55.5 µM) | 12.5 (≈ 27.7 µM) | 1.56 (≈ 3.46 µM) | 25 (≈ 55.5 µM) | ≥ 1.56 | MIC [10]: ≥ 6.25 µg/mL
O=C(O)c1ccc(-n2cc(/C=N/Nc3c(F)c(F)c(F)c(F)c3F)c(-c3ccc4ccccc4c3)n2)cc1 [Compound 24] | 1.56 (≈ 2.99 µM) | 3.12 (≈ 5.98 µM) | > 50 | 0.78 (≈ 1.49 µM) | > 50 | > 50 | > 50 | 0.78 (≈ 1.49 µM) | > 50 | ≥ 0.78 | toxicity for HEK293 [12]: selective toxicity for bacterial cells
O=C(O)c1ccc(-n2cc(/C=N/Nc3cccc(F)c3)c(-c3ccc4ccccc4c3)n2)cc1 [Compound 15] | 12.5 (≈ 27.7 µM) | 6.25 (≈ 13.9 µM) | 12.5 (≈ 27.7 µM) | 1.56 (≈ 3.46 µM) | 6.25 (≈ 13.9 µM) | 6.25 (≈ 13.9 µM) | 12.5 (≈ 27.7 µM) | 3.12 (≈ 6.94 µM) | 12.5 (≈ 27.7 µM) | ≥ 1.56 | MIC [10]: ≥ 6.25 µg/mL; MBC ([6]; ATCC19606): 12.5 µg/mL (≈ 27.7 µM); MIC ([6]; ATCC19606): 6.25 µg/mL (≈ 13.9 µM)
O=C(O)c1ccc(-n2cc(/C=N/N(c3ccccc3)c3ccccc3)c(-c3ccc4ccccc4c3)n2)cc1 [Compound 8] | 12.5 (≈ 24.6 µM) | 1.56 (≈ 3.07 µM) | 3.12 (≈ 6.14 µM) | 1.56 (≈ 3.07 µM) | 1.56 (≈ 3.07 µM) | > 50 | 3.12 (≈ 6.14 µM) | 1.56 (≈ 3.07 µM) | > 50 | ≥ 1.56 | inhibition of biofilm formation [13, 17]: very effective
O=C(O)c1ccc(-n2cc(/C=N/Nc3ccc(C(F)(F)F)cc3)c(-c3ccc4ccccc4c3)n2)cc1 [Compound 25] | 1.56 (≈ 3.12 µM) | 0.78 (≈ 1.56 µM) | 25 (≈ 50 µM) | 0.78 (≈ 1.56 µM) | 25 (≈ 50 µM) | > 50 | 12.5 (≈ 25 µM) | 0.78 (≈ 1.56 µM) | > 50 | ≥ 0.78 | inhibition of biofilm formation ([13]; 2xMIC): potent biofilm inhibition activity; MBC [14]: 25 µg/mL (≈ 50 µM); MIC [14]: 0.78 µg/mL (≈ 1.56 µM); destruction of preformed biofilm [15]: excellent ability to eliminate the preformed biofilms
O=C(O)c1ccc(-n2cc(/C=N/Nc3c(F)c(F)cc(F)c3F)c(-c3ccc4ccccc4c3)n2)cc1 [Compound 23] | 3.12 (≈ 6.19 µM) | 3.12 (≈ 6.19 µM) | > 50 | 1.56 (≈ 3.09 µM) | > 50 | > 50 | > 50 | 1.56 (≈ 3.09 µM) | > 50 | ≥ 0.78 | toxicity for HEK293 [12]: selective toxicity for bacterial cells; MBC [14]: 12.5 µg/mL (≈ 24.8 µM); MIC [14]: 1.56 µg/mL (≈ 3.09 µM)
N#Cc1ccc(N/N=C/c2cn(-c3ccc(C(=O)O)cc3)nc2-c2ccc3ccccc3c2)cc1 [Compound 26] | > 50 | > 50 | > 50 | > 50 | > 50 | > 50 | > 50 | > 50 | > 50 | – | antimicrobial activity against the tested strains [11]: eliminated the activity
CN[C@H](CC(C)C)C(=O)N[C@H]1C(=O)N[C@@H](CC(N)=O)C(=O)N[C@H]2C(=O)N[C@H]3C(=O)N[C@H](C(=O)N[C@H](C(=O)O)c4cc(O)cc(O)c4-c4cc3ccc4O)[C@H](O)c3ccc(c(Cl)c3)Oc3cc2cc(c3O[C@@H]2O[C@H](CO)[C@@H](O)[C@H](O)[C@H]2O[C@H]2C[C@](C)(N)[C@H](O)[C@H](C)O2)Oc2ccc(cc2Cl)[C@H]1O [VC, vancomycin, reference compound] | 0.195 (≈ 0.135 µM) | 1.56 (≈ 1.08 µM) | 3.12 (≈ 2.16 µM) | 3.12 (≈ 2.16 µM) | 3.12 (≈ 2.16 µM) | > 50 | 0.78 (≈ 0.538 µM) | 0.39 (≈ 0.269 µM) | > 50 | – | inhibition of biofilm formation ([13]; 0.5xMIC): weak inhibition; inhibition of biofilm formation ([13]; 2xMIC and MIC concentration): potent inhibition; MBC [14]: 6.25 µg/mL (≈ 4.31 µM); MIC [14]: 3.12 µg/mL (≈ 2.16 µM); destruction of preformed biofilm [15]: almost failed to show any activity; time until bacteria were eliminated [16]: ≤ 8 h; time kill effect ([16]; 24 hours at 35 °C): mildly bactericidal
O=C(O)c1ccc(-n2cc(/C=N/N(Cc3ccccc3)c3ccccc3)c(-c3ccc4ccccc4c3)n2)cc1 [Compound 9] | 25 (≈ 47.8 µM) | 3.12 (≈ 5.98 µM) | 1.56 (≈ 2.99 µM) | 1.56 (≈ 2.99 µM) | 3.12 (≈ 5.98 µM) | > 50 | 3.12 (≈ 5.98 µM) | 1.56 (≈ 2.99 µM) | > 50 | ≥ 1.56 | –
Cc1ccc(N/N=C/c2cn(-c3ccc(C(=O)O)cc3)nc2-c2ccc3ccccc3c2)cc1 [Compound 11] | 25 (≈ 56 µM) | 25 (≈ 56 µM) | 25 (≈ 56 µM) | 6.25 (≈ 14 µM) | 25 (≈ 56 µM) | > 50 | 25 (≈ 56 µM) | 12.5 (≈ 28 µM) | > 50 | – | antimicrobial activity against the tested strains [11]: reduced the potency drastically
O=C(O)c1ccc(-n2cc(/C=N/N(Cc3ccccc3)Cc3ccccc3)c(-c3ccc4ccccc4c3)n2)cc1 [Compound 10] | > 50 | 3.12 (≈ 5.82 µM) | 1.56 (≈ 2.91 µM) | 1.56 (≈ 2.91 µM) | 3.12 (≈ 5.82 µM) | > 50 | 3.12 (≈ 5.82 µM) | 1.56 (≈ 2.91 µM) | > 50 | ≥ 1.56 | MIC Bs ([1]; B. subtilis ATCC 6623): no activity; toxicity for HEK293 [12]: did not show any significant toxicity; IC50 ([12]; Homo sapiens, HEK293, read-out: IC50 for HEK293 cell line): ~50 µg/mL (≈ 93.2 µM); inhibition of biofilm formation [13, 17]: very effective; destruction of preformed biofilm [15]: excellent ability to eliminate the preformed biofilms
O=C(O)c1ccc(-n2cc(/C=N/n3cnnc3)c(-c3ccc4ccccc4c3)n2)cc1 [Compound 32] | > 50 | > 50 | > 50 | > 50 | > 50 | > 50 | > 50 | > 50 | > 50 | – | antimicrobial activity against the tested strains [11]: failed to show any remarkable antimicrobial activity
O=C(O)c1ccc(-n2cc(/C=N/N3CCCCC3)c(-c3ccc4ccccc4c3)n2)cc1 [Compound 30] | 25 (≈ 58.9 µM) | > 25 | > 25 | 25 (≈ 58.9 µM) | > 25 | > 50 | > 50 | 25 (≈ 58.9 µM) | > 50 | – | antimicrobial activity against the tested strains [11]: failed to show any remarkable antimicrobial activity
